Data reported in ChEMBL document CHEMBL1136016, “Synthesis, biological activity, and molecular modeling investigation of new pyrazolo[4,3-e]-1,2,4-triazolo[1,5-c]pyrimidine derivatives as human A(3) adenosine receptor antagonists” (J Med Chem, 2002).
One block for each compound: values may come before it.

Tests used:
[1] = biological target: Adenosine receptors; A2b & A3 (Homo sapiens) (UniProt P29275+P0DMS8); experiment: Selectivity ratio (h2B/hA3); format: protein assay
[2] = biological target: T1, Adenosine receptor A1 (Homo sapiens, UniProt P30542); experiment: Displacement of [3H]DPCPX from human Adenosine A1 receptor expressed in CHO cells; range 509-712; format: cell-based
T1 sequence (P30542 whole entry): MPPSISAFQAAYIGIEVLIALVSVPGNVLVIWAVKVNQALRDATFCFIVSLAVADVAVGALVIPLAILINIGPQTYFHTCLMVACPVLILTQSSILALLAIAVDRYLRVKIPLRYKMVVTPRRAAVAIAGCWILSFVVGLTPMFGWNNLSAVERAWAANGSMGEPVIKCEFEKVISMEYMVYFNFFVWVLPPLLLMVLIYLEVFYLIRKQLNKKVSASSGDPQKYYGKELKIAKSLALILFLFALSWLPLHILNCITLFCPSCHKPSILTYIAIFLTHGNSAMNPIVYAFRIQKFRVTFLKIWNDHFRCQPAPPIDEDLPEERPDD
Outline: (§1)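 Human recombinant A1 receptor in CHO cell membranes, resuspended in 50 mM Tris HCl pH 7.4. Displacement run 120 min at 25 °C with 1 nM [3H]DPCPX, 50 µg protein per assay, and at least six to eight test concentrations. Nonspecific binding defined with CHA. Bound and free separated on glass-fiber filters; filter radioactivity counted. n = 3-6.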

[3] = biological target: T2, Adenosine receptor A3 (Homo sapiens, UniProt P0DMS8); experiment: Displacement of [3H]MRE3008-F20 binding at human Adenosine A3 receptor expressed in HEK cells; range 0.77-0.97; format: cell-based, HEK293
T2 sequence (P0DMS8 whole entry): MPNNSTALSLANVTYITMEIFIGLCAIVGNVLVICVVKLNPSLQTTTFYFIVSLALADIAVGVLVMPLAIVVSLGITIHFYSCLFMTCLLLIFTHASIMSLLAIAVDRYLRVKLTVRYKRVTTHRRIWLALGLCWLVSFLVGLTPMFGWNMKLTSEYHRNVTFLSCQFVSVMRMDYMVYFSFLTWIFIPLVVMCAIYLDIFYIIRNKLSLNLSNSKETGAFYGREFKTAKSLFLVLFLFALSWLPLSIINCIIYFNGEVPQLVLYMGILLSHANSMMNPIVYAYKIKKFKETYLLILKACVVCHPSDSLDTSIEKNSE

[4] = biological target: T3, Adenosine receptor A2b (Homo sapiens, UniProt P29275); experiment: Displacement of [3H]DPCPX from human Adenosine A2B receptor expressed in HEK293 cells; range 211-287; format: cell-based
T3 sequence (P29275 whole entry): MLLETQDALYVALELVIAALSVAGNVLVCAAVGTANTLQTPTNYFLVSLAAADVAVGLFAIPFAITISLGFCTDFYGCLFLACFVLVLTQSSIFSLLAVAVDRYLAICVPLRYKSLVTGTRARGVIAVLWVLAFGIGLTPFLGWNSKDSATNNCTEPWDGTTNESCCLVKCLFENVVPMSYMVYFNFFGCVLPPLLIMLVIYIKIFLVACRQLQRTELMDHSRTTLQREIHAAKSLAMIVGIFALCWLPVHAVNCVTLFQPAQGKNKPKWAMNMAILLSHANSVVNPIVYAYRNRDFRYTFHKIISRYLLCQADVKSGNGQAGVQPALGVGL
Outline: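 Membranes from HEK-293 cells with human recombinant A2B receptor. Incubation 60 min at 25 °C in 50 mM Tris HCl, 10 mM MgCl2, 1 mM EDTA, 0.1 mM benzamidine, pH 7.4, with 2 IU/mL adenosine deaminase and 40 nM [3H]DPCPX. At least six to eight test concentrations. Nonspecific binding defined with NECA. n = 3-6.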

[5] = biological target: T4, Adenosine receptor A2a (Homo sapiens, UniProt P29274); experiment: Displacement of [3H]SCH-58261 from human Adenosine A2A receptor expressed in HEK293 cells; range 48-78; format: cell-based
[6] = biological target: Adenosine receptors; A1 & A3 (Homo sapiens) (UniProt P30542+P0DMS8); experiment: Selectivity ratio (hA1/hA3); format: protein assay
[7] = biological target: T2, Adenosine receptor A3; experiment: Displacement of [3H]MRE3008-F20 binding at human Adenosine A3 receptor expressed in HEK cells; range 0.76-0.98; format: cell-based, HEK293
[8] = biological target: T1, Adenosine receptor A1; experiment: Displacement of [3H]DPCPX from human Adenosine A1 receptor expressed in CHO cells; range 245-319; format: cell-based
[9] = biological target: T3, Adenosine receptor A2b; experiment: Displacement of [3H]DPCPX from human Adenosine A2B receptor expressed in HEK293 cells; range 65-94; format: cell-based
Outline: (§2)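 Competition binding on membranes of HEK-293 cells carrying recombinant human A2B receptor. Incubation 60 min at 25 °C in 50 mM Tris HCl pH 7.4 with 10 mM MgCl2, 1 mM EDTA, 0.1 mM benzamidine and 2 IU/mL adenosine deaminase. Radioligand 40 nM [3H]DPCPX, at least six to eight test concentrations. NECA defined nonspecific binding. Bound ligand separated on glass-fibre filters and counted; n = 3-6.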

[10] = biological target: T4, Adenosine receptor A2a; experiment: Displacement of [3H]SCH-58261 from human Adenosine A2A receptor expressed in HEK293 cells; range 83-120; format: cell-based
[11] = biological target: T3, Adenosine receptor A2b; experiment: Displacement of [3H]-DPCPX from human Adenosine A2B receptor expressed in HEK293 cells; range 206-282; format: cell-based; outline: as §2
[12] = biological target: T2, Adenosine receptor A3; experiment: Displacement of [3H]MRE3008-F20 from human Adenosine A3 receptor expressed in HEK cells; range 0.10-0.18; format: cell-based, HEK293
[13] = biological target: T4, Adenosine receptor A2a; experiment: Displacement of [3H]SCH-58261 from human Adenosine A2A receptor expressed in HEK293 cells; range 40-96; format: cell-based
[14] = biological target: T3, Adenosine receptor A2b; experiment: Displacement of [3H]DPCPX from human Adenosine A2B receptor expressed in HEK293 cells; range 152-216; format: cell-based; outline: as §2
[15] = biological target: T1, Adenosine receptor A1; experiment: Displacement of [3H]DPCPX from human Adenosine A1 receptor expressed in CHO cells; range 512-698; format: cell-based
Outline: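 Competition binding on membranes of CHO cells stably expressing human A1 receptor, resuspended in 50 mM Tris HCl pH 7.4. Incubation 120 min at 25 °C with 1 nM [3H]DPCPX, 50 µg protein per assay and at least six to eight test concentrations. CHA defined nonspecific binding. Bound ligand separated on glass-fibre filters and counted; n = 3-6.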

[16] = biological target: T2, Adenosine receptor A3; experiment: Displacement of [3H]MRE3008-F20 from human Adenosine A3 receptor expressed in HEK cells; range 0.39-0.54; format: cell-based, HEK293
[17] = biological target: T2, Adenosine receptor A3; experiment: Inhibition of IB-MECA agonist-mediated cAMP production in CHO cell membranes expressing human Adenosine A3 receptor; range 2.7-6.6; format: functional, cell-based
Outline: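 Human A3-CHO membranes (in 50 mM Tris HCl, 10 mM MgCl2, 1 mM EDTA, pH 7.4) were preincubated for 10 min at 37 °C with 5 µM GTP, 0.5 mM Ro 20-1724 and 2.0 IU/mL adenosine deaminase. IB-MECA (100 nM) or antagonist was then added with 1 mM ATP and forskolin for 10 min. The reaction was stopped by 2 min boiling. cAMP was measured by [3H]cAMP competitive protein binding using beef adrenal binding protein, 150 min at 4 °C.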

[18] = biological target: T2, Adenosine receptor A3; experiment: Displacement of [3H]MRE3008-F20 from human Adenosine A3 receptor expressed in HEK cells; range 0.37-0.50; format: cell-based, HEK293
[19] = biological target: T3, Adenosine receptor A2b; experiment: Displacement of [3H]DPCPX from human Adenosine A2B receptor expressed in HEK293 cells; range 76-98; format: cell-based
Outline: (§3)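 HEK-293 membranes expressing the human receptor were incubated 60 min at 25 °C. Six to eight test concentrations were used. Nonspecific binding was set with NECA. n = 3-6.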

[20] = biological target: T1, Adenosine receptor A1; experiment: Displacement of [3H]-DPCPX from human Adenosine A1 receptor expressed in CHO cells; range 240-368; format: cell-based
[21] = biological target: T4, Adenosine receptor A2a; experiment: Displacement of [3H]SCH-58261 from human Adenosine A2A receptor expressed in HEK293 cells; range 91-137; format: cell-based
[22] = biological target: T1, Adenosine receptor A1; experiment: Displacement of [3H]DPCPX from human Adenosine A1 receptor expressed in CHO cells; range 346-586; format: cell-based; outline: as §1
[23] = biological target: T3, Adenosine receptor A2b; experiment: Displacement of [3H]DPCPX from human Adenosine A2B receptor expressed in HEK293 cells; range 178-310; format: cell-based; outline: as §3
[24] = biological target: T2, Adenosine receptor A3; experiment: biochemical
[25] = biological target: T4, Adenosine receptor A2a; experiment: Displacement of [3H]SCH-58261 from human Adenosine A2A receptor expressed in HEK293 cells; range 51-55; format: cell-based

T4 sequence (P29274 whole entry): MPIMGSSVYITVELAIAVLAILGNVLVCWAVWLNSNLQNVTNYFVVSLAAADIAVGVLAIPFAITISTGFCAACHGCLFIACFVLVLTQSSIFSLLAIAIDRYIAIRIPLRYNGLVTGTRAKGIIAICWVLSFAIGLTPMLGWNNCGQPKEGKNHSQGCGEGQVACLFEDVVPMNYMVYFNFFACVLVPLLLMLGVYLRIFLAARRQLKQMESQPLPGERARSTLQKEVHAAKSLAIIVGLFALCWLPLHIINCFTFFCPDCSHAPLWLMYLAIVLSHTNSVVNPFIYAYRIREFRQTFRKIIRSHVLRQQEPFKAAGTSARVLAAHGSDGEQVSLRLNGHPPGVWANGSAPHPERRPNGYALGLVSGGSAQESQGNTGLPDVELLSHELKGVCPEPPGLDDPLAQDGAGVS

Ratio [1]: 286
Ki [2]: 602 nM
Ki [3]: 0.86 nM
Ki [4]: 246 nM
Ki [5]: 60 nM
Ratio [6]: 700
Structure (SMILES): CCn1cc2c(nc(NC(=O)Nc3ccc(F)cc3)n3nc(-c4ccco4)nc23)n1

Ratio [1]: 91
Ki [7]: 0.86 nM
Ki [8]: 280 nM
Ki [9]: 78 nM
Ratio [6]: 326
Ki [10]: 100 nM
Structure (SMILES): CCCCn1cc2c(nc(NC(=O)Nc3ccccc3Cl)n3nc(-c4ccco4)nc23)n1

Ratio [1]: 1610
Ki [11]: 241 nM
Ki [12]: 0.15 nM
Ratio [6]: 1170
Ki [13]: 62 nM
Structure (SMILES): CCCn1cc2c(nc(NC(=O)Nc3ccccc3)n3nc(-c4ccco4)nc23)n1

Ratio [1]: 393
Ki [14]: 181 nM
Ratio [6]: 1300
Ki [15]: 600 nM
Ki [10]: 100 nM
Ki [16]: 0.46 nM
IC50 [17]: 4.2 nM
Structure (SMILES): Cn1cc2c(nc(NC(=O)Nc3ccc(Br)cc3)n3nc(-c4ccco4)nc23)n1

Ratio [1]: 202
Ki [18]: 0.43 nM
Ki [19]: 87 nM
Ratio [6]: 698
Ki [20]: 300 nM
Ki [21]: 111 nM
Structure (SMILES): CCCCn1cc2c(nc(NC(=O)Nc3ccc(Cl)cc3)n3nc(-c4ccco4)nc23)n1

Ratio [1]: 242
Ki [22]: 450 nM
Ratio [6]: 464
Ki [23]: 235 nM
Ki [24]: 0.97 nM
Ki [25]: 53 nM
Structure (SMILES): CCn1cc2c(nc(NC(=O)Nc3ccc(C(F)(F)F)cc3)n3nc(-c4ccco4)nc23)n1
